Measured values from ChEMBL document CHEMBL1255500, “Safety and pharmacokinetics of the antiorthopoxvirus compound ST-246 following repeat oral dosing in healthy adult subjects” (Antimicrob Agents Chemother, 2010).

How the values were obtained:
[1] = Cmax in healthy human at 250 mg/day, po administered for 21 days measured at day 1; type: ADME, organism-based; design: dose 250 mg/day, route oral; conditions: in vivo
Method in brief: (§1)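 Healthy adult volunteers, 8 per dose group, in the nonfasted state. Each took one oral dose daily for 21 days, within 30 min after a standard light meal (400 to 450 cal, ~25% fat). Venous blood was drawn predose and postdose on days 1, 6 and 21. Plasma was stored at −70°C and assayed by validated LC-MS/MS with an analog internal standard (range 50 to 4,000 ng/ml). AUCtau and Cmax were obtained by noncompartmental analysis.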

[2] = AUC in healthy human at 250 mg/day, po administered for 21 days measured at day 1; type: ADME, organism-based; conditions: plasma
Method in brief: (§2)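 Phase I randomized, double-blind, placebo-controlled escalating multiple-dose study; 8 nonfasting healthy adults per dose group, one oral dose daily within 30 min after a standard light meal (400 to 450 cal, ~25% fat) for 21 days. Plasma was sampled serially on days 1, 6 and 21 (72 h after the last dose) and stored at −70°C. ST-246 was measured by validated LC-MS/MS with an analog internal standard (plasma range 50 to 4,000 ng/ml). Parameters (AUCtau, Cmax, Tmax, t1/2) came from noncompartmental analysis.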

[3] = Cmax in healthy human at 400 mg/day, po administered for 21 days measured at day 1; type: ADME, organism-based; design: dose 400 mg/day, route oral; conditions: in vivo; method in brief: as §1
[4] = AUC in healthy human at 400 mg/day, po administered for 21 days measured at day 1; type: ADME, organism-based; conditions: plasma; method in brief: as §2
[5] = Cmax in healthy human at 800 mg/day, po administered for 21 days measured at day 1; type: ADME, organism-based; design: dose 800 mg/day, route oral; conditions: in vivo; method in brief: as §1
[6] = AUC in healthy human at 800 mg/day, po administered for 21 days measured at day 1; type: ADME, organism-based; conditions: plasma; method in brief: as §1
[7] = Cmax in healthy human at 250 mg/day, po administered for 21 days measured at day 6; type: ADME, organism-based; design: dose 250 mg/day, route oral; conditions: in vivo; method in brief: as §1
[8] = AUC in healthy human at 250 mg/day, po administered for 21 days measured at day 6; type: ADME, organism-based; conditions: plasma; method in brief: as §1
[9] = Cmax in healthy human at 400 mg/day, po administered for 21 days measured at day 6; type: ADME, organism-based; design: dose 400 mg/day, route oral; conditions: in vivo; method in brief: as §1
[10] = AUC in healthy human at 400 mg/day, po administered for 21 days measured at day 6; type: ADME, organism-based; conditions: plasma; method in brief: as §1
[11] = Cmax in healthy human at 800 mg/day, po administered for 21 days measured at day 6; type: ADME, organism-based; design: dose 800 mg/day, route oral; conditions: in vivo; method in brief: as §1
[12] = AUC in healthy human at 800 mg/day, po administered for 21 days measured at day 6; type: ADME, organism-based; conditions: plasma; method in brief: as §1
[13] = AUC in healthy human at 250 mg/day, po administered for 21 days measured at day 21; type: ADME, organism-based; conditions: plasma; method in brief: as §1
[14] = Half life in healthy human at 400 mg/day, po administered for 21 days measured at day 21; type: ADME, organism-based; conditions: in vivo; method in brief: as §2
[15] = Cmax in healthy human at 400 mg/day, po administered for 21 days measured at day 21; type: ADME, organism-based; conditions: in vivo; method in brief: as §2
[16] = AUC in healthy human at 400 mg/day, po administered for 21 days measured at day 21; type: ADME, organism-based; design: dose 400 mg/day, route oral; conditions: plasma; method in brief: as §2
[17] = Half life in healthy human at 250 mg/day, po administered for 21 days measured at day 21; type: ADME, organism-based; conditions: in vivo
Method in brief: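 Healthy nonfasted volunteers took one oral dose daily for 21 days after a standard light meal. Plasma was sampled for 72 h after the last dose on day 21 (days 21 to 24) and quantified by validated LC-MS/MS. Terminal t1/2 was derived noncompartmentally from the observed elimination rate constant (λz), and mean and median were given.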

[18] = AUC in healthy human at 800 mg/day, po administered for 21 days measured at day 21; type: ADME, organism-based; conditions: plasma; method in brief: as §1
[19] = Half life in healthy human at 800 mg/day, po administered for 21 days measured at day 21; type: ADME, organism-based; conditions: in vivo; method in brief: as §2
[20] = Tmax in healthy human at 250 to 800 mg/day, po administered for 21 days measured at day 1; type: ADME, organism-based; conditions: in vivo; method in brief: as §2
[21] = Tmax in healthy human at 250 to 800 mg/day, po administered for 21 days measured at day 6; type: ADME, organism-based; conditions: in vivo; method in brief: as §2
[22] = Tmax in healthy human at 250 to 800 mg/day, po administered for 21 days measured at day 21; type: ADME, organism-based; conditions: in vivo; method in brief: as §2
Homo sapiens [23] = assay: Toxicity in healthy human assessed as incidence of treatment-emergent adverse events at 250 mg/day, po administered for 21 days; type: organism-based; conditions: in vivo, 504 h
Method in brief: (§3)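 Randomized, double-blind, placebo-controlled escalating study; 8 active and 2 placebo subjects per dose group, oral daily dosing after a standard light meal for 21 days. Safety was followed through adverse event reporting, vital signs, physical exam, hematology, blood chemistry, urinalysis and ECGs, with clinic visits at weeks 1 to 3. Laboratory AEs were graded by DAIDS criteria. Results are the number and percentage of subjects reporting each treatment-emergent AE.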

Homo sapiens [24] = assay: Toxicity in healthy human assessed as incidence of abnormal eye sensation at 250 mg/day, po administered for 21 days; type: organism-based; conditions: in vivo, 504 h; method in brief: as §3
Homo sapiens [25] = assay: Toxicity in healthy human assessed as incidence of dry mouth at 250 mg/day, po administered for 21 days; type: organism-based; conditions: in vivo, 504 h; method in brief: as §3
Homo sapiens [26] = assay: Toxicity in healthy human assessed as incidence of flatulence at 250 mg/day, po administered for 21 days; type: organism-based; conditions: in vivo, 504 h; method in brief: as §3
Homo sapiens [27] = assay: Toxicity in healthy human assessed as incidence of nausea at 250 mg/day, po administered for 21 days; type: organism-based; conditions: in vivo, 504 h; method in brief: as §3
Homo sapiens [28] = assay: Toxicity in healthy human assessed as incidence of fatigue at 250 mg/day, po administered for 21 days; type: organism-based; conditions: in vivo, 504 h; method in brief: as §3
Homo sapiens [29] = assay: Toxicity in healthy human assessed as incidence of headache at 250 mg/day, po administered for 21 days; type: organism-based; conditions: in vivo, 504 h; method in brief: as §3
Homo sapiens [30] = assay: Toxicity in healthy human assessed as incidence of somnolence at 250 mg/day, po administered for 21 days; type: organism-based; conditions: in vivo, 504 h; method in brief: as §3
Homo sapiens [31] = assay: Toxicity in healthy human assessed as incidence of urticaria at 250 mg/day, po administered for 21 days; type: organism-based; conditions: in vivo, 504 h; method in brief: as §3
Homo sapiens [32] = assay: Toxicity in healthy human assessed as incidence of abnormal eye sensation at 400 mg/day, po administered for 21 days; type: organism-based; conditions: in vivo, 504 h; method in brief: as §3
Homo sapiens [33] = assay: Toxicity in healthy human assessed as incidence of dry mouth at 400 mg/day, po administered for 21 days; type: organism-based; conditions: in vivo, 504 h; method in brief: as §3
Homo sapiens [34] = assay: Toxicity in healthy human assessed as incidence of flatulence at 400 mg/day, po administered for 21 days; type: organism-based; conditions: in vivo, 504 h; method in brief: as §3
Homo sapiens [35] = assay: Toxicity in healthy human assessed as incidence of nausea at 400 mg/day, po administered for 21 days; type: organism-based; conditions: in vivo, 504 h; method in brief: as §3
Homo sapiens [36] = assay: Toxicity in healthy human assessed as incidence of fatigue at 400 mg/day, po administered for 21 days; type: organism-based; conditions: in vivo, 504 h; method in brief: as §3
Homo sapiens [37] = assay: Toxicity in healthy human assessed as incidence of headache at 400 mg/day, po administered for 21 days; type: organism-based; conditions: in vivo, 504 h; method in brief: as §3
Homo sapiens [38] = assay: Toxicity in healthy human assessed as incidence of somnolence at 400 mg/day, po administered for 21 days; type: organism-based; conditions: in vivo, 504 h; method in brief: as §3
Homo sapiens [39] = assay: Toxicity in healthy human assessed as incidence of urticaria at 400 mg/day, po administered for 21 days; type: organism-based; conditions: in vivo, 504 h; method in brief: as §3
Homo sapiens [40] = assay: Toxicity in healthy human assessed as incidence of treatment-emergent adverse events at 800 mg/day, po administered for 21 days; type: organism-based; conditions: in vivo, 504 h; method in brief: as §3
Homo sapiens [41] = assay: Toxicity in healthy human assessed as incidence of abnormal eye sensation at 800 mg/day, po administered for 21 days; type: organism-based; conditions: in vivo, 504 h; method in brief: as §3
Homo sapiens [42] = assay: Toxicity in healthy human assessed as incidence of dry mouth at 800 mg/day, po administered for 21 days; type: organism-based; conditions: in vivo, 504 h; method in brief: as §3
Homo sapiens [43] = assay: Toxicity in healthy human assessed as incidence of flatulence at 800 mg/day, po administered for 21 days; type: organism-based; conditions: in vivo, 504 h; method in brief: as §3
Homo sapiens [44] = assay: Toxicity in healthy human assessed as incidence of nausea at 800 mg/day, po administered for 21 days; type: organism-based; conditions: in vivo, 504 h; method in brief: as §3
Homo sapiens [45] = assay: Toxicity in healthy human assessed as incidence of fatigue at 800 mg/day, po administered for 21 days; type: organism-based; conditions: in vivo, 504 h; method in brief: as §3
Homo sapiens [46] = assay: Toxicity in healthy human assessed as incidence of headache at 800 mg/day, po administered for 21 days; type: organism-based; conditions: in vivo, 504 h; method in brief: as §3
Homo sapiens [47] = assay: Toxicity in healthy human assessed as incidence of somnolence at 800 mg/day, po administered for 21 days; type: organism-based; conditions: in vivo, 504 h; method in brief: as §3
Homo sapiens [48] = assay: Toxicity in healthy human assessed as incidence of urticaria at 800 mg/day, po administered for 21 days; type: organism-based; conditions: in vivo, 504 h; method in brief: as §3

Compound: O=C(NN1C(=O)[C@@H]2[C@@H]3C=C[C@@H]([C@H]4C[C@@H]34)[C@@H]2C1=O)c1ccc(C(F)(F)F)cc1 [TECOVIRIMAT]
- Cmax [1]: 985 ng/mL
- AUC at 504 h [2]: 9100 ng·h/mL
- Cmax [3]: 1390 ng/mL
- AUC at 504 h [4]: 13100 ng·h/mL
- Cmax [5]: 2280 ng/mL
- AUC at 504 h [6]: 21000 ng·h/mL
- Cmax [7]: 1210 ng/mL
- AUC at 504 h [8]: 11900 ng·h/mL
- Cmax [9]: 1300 ng/mL
- AUC at 504 h [10]: 15400 ng·h/mL
- Cmax [11]: 2340 ng/mL
- AUC at 504 h [12]: 23400 ng·h/mL
- AUC at 504 h [13]: 10100 ng·h/mL
- half-life [14]: 19.8 h
- Cmax [15]: 1460 ng/mL
- AUC at 504 h [16]: 16200 ng·h/mL
- half-life [17]: 18.8 h
- AUC at 504 h [18]: 22700 ng·h/mL
- half-life [19]: 20.7 h
- Tmax [20]: 2.88 h
- Tmax [21]: 2.63 h
- Tmax [22]: 2.67 h
- Activity (Homo sapiens [23]): 75%
- Activity (Homo sapiens [24]): 0%
- Activity (Homo sapiens [25]): 0%
- Activity (Homo sapiens [26]): 0%
- Activity (Homo sapiens [27]): 0%
- Activity (Homo sapiens [28]): 12.5%
- Activity (Homo sapiens [29]): 37.5%
- Activity (Homo sapiens [30]): 0%
- Activity (Homo sapiens [31]): 0%
- Activity (Homo sapiens [32]): 0%
- Activity (Homo sapiens [33]): 0%
- Activity (Homo sapiens [34]): 0%
- Activity (Homo sapiens [35]): 0%
- Activity (Homo sapiens [36]): 0%
- Activity (Homo sapiens [37]): 0%
- Activity (Homo sapiens [38]): 0%
- Activity (Homo sapiens [39]): 0%
- Activity (Homo sapiens [40]): 62.5%
- Activity (Homo sapiens [41]): 12.5%
- Activity (Homo sapiens [42]): 12.5%
- Activity (Homo sapiens [43]): 25%
- Activity (Homo sapiens [44]): 12.5%
- Activity (Homo sapiens [45]): 0%
- Activity (Homo sapiens [46]): 25%
- Activity (Homo sapiens [47]): 12.5%
- Activity (Homo sapiens [48]): 0%
